Results collected from several papers.
Lines come from different studies, so protocols differ.
ADORA3: Adenosine receptor A3 (ADORA3, Homo sapiens, UniProt P0DMS8)
Liver carboxylesterase: Liver carboxylesterase (Sus scrofa, UniProt Q29550)
MC1R: Melanocyte-stimulating hormone receptor (MC1R, Homo sapiens, UniProt Q01726)
DRD2: D(2) dopamine receptor (DRD2, Homo sapiens, UniProt P14416)

CCCC(C)N1CCCn2c1nc1c2c(=O)n(C)c(=O)n1C (stereo not shown)  Ki (ADORA3; ligand displacement, radioligand; cell membranes): > 10 µM
CCNC(=O)[C@H]1O[C@@H](n2cnc3c(N)nc(NN=C[C@H]4CCC=CO4)nc32)[C@H](O)[C@@H]1O  Ki (ADORA3; ligand displacement, radioligand): 0.00451 µM
COC(=O)[C@H](CSC/C=C(\C)CC/C=C(\C)CCC=C(C)C)NC(=O)c1ccc(-c2ccccc2)cc1  Ki (Liver carboxylesterase; enzyme activity, inhibitor, HPLC): 190 µM
CCCCC[C@H](O)/C=C/C1=C(CCCCCCC(=O)O)C(=O)CC1  Ki (Liver carboxylesterase; enzyme activity, inhibitor, HPLC; pH 7.4): 16 µM
CCN1CCCn2c1nc1c2c(=O)n(C)c(=O)n1C  Ki (ADORA3; ligand displacement, radioligand; cell membranes): > 10 µM
CCCCC[C@H](O)/C=C/[C@H]1[C@H](O)CC(=O)[C@@H]1C/C=C\CCCC(=O)O  Ki (Liver carboxylesterase; enzyme activity, inhibitor, HPLC; pH 7.4): > 28 µM
CCCCN1CCCn2c1nc1c2c(=O)n(C)c(=O)n1C  Ki (ADORA3; ligand displacement, radioligand; cell membranes): > 10 µM
CCCC[C@H](NC(=O)[C@H](CO)NC(=O)[C@H](Cc1ccc(O)cc1)NC(=O)[C@H](CO)NC(C)=O)C(=O)N[C@@H](CCC(=O)O)C(=O)N[C@@H](Cc1c[nH]cn1)C(=O)N[C@@H](C)C(=O)N[C@@H](CCCNC(=N)N)C(=O)N[C@@H](Cc1c[nH]c2ccccc12)C(=O)NCC(=O)N[C@@H](CCCCN)C(=O)N1CCC[C@H]1C(=O)N[C@H](C(=O)NCC(=O)N[C@@H](CCCCN)C(=O)N[C@@H](CCCCN)C(=O)N[C@@H](CCCNC(=N)N)C(N)=O)C(C)C  Ki (MC1R; ligand displacement in cells, radioligand): 0.0378 µM
CC[C@H](C)[C@H](NC(=O)CN)C(=O)N[C@H](C(=O)N[C@@H](CC(N)=O)C(=O)N[C@H](C(=O)N[C@@H](CC(C)C)C(=O)N[C@@H](CCC(N)=O)C(=O)N[C@@H](CCCCN)C(=O)N[C@@H](Cc1ccc(O)cc1)C(=O)N[C@@H](Cc1ccc(O)cc1)C(=O)N[C@@H](CO)C(=O)N[C@@H](CCCNC(=N)N)C(=O)N[C@H](C(=O)N[C@@H](CCCNC(=N)N)C(=O)NCC(=O)NCC(=O)N[C@@H](CCCNC(=N)N)C(=O)N[C@H]1CSSC[C@@H](C(=O)N[C@@H](CO)C(=O)N[C@H](C(=O)N[C@@H](CCCNC(=N)N)C(=O)NCC(=O)N[C@@H](CCCNC(=N)N)C(=O)N[C@@H](CCCCN)C(=O)N[C@@H](CO)C(=O)N[C@@H](CO)C(=O)N[C@@H](CCCNC(=N)N)C(=O)N[C@@H](CCCNC(=N)N)C(=O)N[C@@H](CCCCN)C(=O)N[C@@H](CCCCN)C(N)=O)[C@@H](C)O)NC(=O)[C@H](CCCCN)NC(=O)CNC(=O)[C@H]([C@@H](C)CC)NC(=O)[C@H](CCC(N)=O)NC(=O)[C@H](CCC(=O)O)NC(=O)[C@H](CCC(=O)O)NC(=O)[C@H](CCCCN)NC(=O)[C@@H]2CCCN2C(=O)[C@H](CC(C)C)NC(=O)[C@H](CO)NC(=O)[C@H](CO)NC(=O)[C@H](CC(C)C)NC(=O)[C@H](C(C)C)NC(=O)[C@H](C)NC1=O)C(C)C)[C@@H](C)O)[C@@H](C)CC  Ki (MC1R; ligand displacement in cells): 0.373 µM
C=CN1CCCn2c1nc1c2c(=O)n(C)c(=O)n1C  Ki (ADORA3; ligand displacement, radioligand; cell membranes): > 10 µM
CCCCC[C@H](O)/C=C/[C@H]1[C@H](O)CC(=O)[C@@H]1CCCCCCC(=O)O  Ki (Liver carboxylesterase; enzyme activity, inhibitor, HPLC): > 28 µM
CC(C)CC(C)N1CCCn2c1nc1c2c(=O)n(C)c(=O)n1C (stereo not shown)  Ki (ADORA3; ligand displacement, radioligand; cell membranes): > 10 µM
COc1ccc2c(c1)C(=O)N(CCN1CCN(c3ccccc3OC)CC1)C2  Ki (DRD2; ligand displacement, radioligand): 1.65 µM
CCn1c(-c2nc3cc(C(=O)N4CCC[C@@H](N)C4)cc(OC)c3n2C)cc2cccnc21  Ki (Protein-arginine deiminase type-2 (PADI2, Homo sapiens, UniProt Q9Y2J8); enzyme activity, inhibitor): 1580 µM
NCCCC[C@H](NC(=O)[C@@H]1CCCN1C(=O)[C@@H]1CSSC[C@H](NC(=O)CNC(=O)CNC(=O)CN)C(=O)N[C@@H](Cc2ccc(O)cc2)C(=O)N[C@@H](Cc2ccccc2)C(=O)N[C@@H](CCC(N)=O)C(=O)N[C@@H](CC(N)=O)C(=O)N1)C(=O)NCC(N)=O  Ki (Vasopressin V2 receptor (AVPR2, Homo sapiens, UniProt P30518); ligand displacement, radioligand; cell membranes): 6.9 µM
OC[C@H]1OC(O)[C@H](O)[C@@H](O)[C@H]1O (stereo partly shown)  Ki (Alpha-galactosidase A (GLA, Homo sapiens, UniProt P06280); enzyme activity, inhibitor): 16000 µM
CNC(=O)[C@@]12C[C@@H]1[C@@H](n1cnc3c(NCc4cn(-c5ccc(F)c(N)c5)nn4)nc(Cl)nc31)[C@H](O)[C@@H]2O  Ki (ADORA3; ligand displacement, radioligand; cell membranes): 0.0226 µM
C=CCN1CCCn2c1nc1c2c(=O)n(C)c(=O)n1C  Ki (ADORA3; ligand displacement, radioligand; cell membranes): > 10 µM
COc1cccc(CCC2=NCCN2CCc2ccccc2)c1  Ki (DRD2; ligand displacement, radioligand): > 10 µM
